Results from ChEMBL document CHEMBL1129245, “N-heteroaryl-2-phenyl-3-(benzyloxy)piperidines: a novel class of potent orally active human NK1 antagonists” (J Med Chem, 1996).

How the values were obtained:
Oryctolagus cuniculus = species on record: Oryctolagus cuniculus; assay: Displacement of [3H]diltiazem from rabbit skeletal muscle calcium channel; type: tissue-based; conditions: Muscle tissue
Substance-P receptor = Substance-P receptor (Homo sapiens, UniProt P25103); assay: Displacement of [125 I]-Tyr8 SP from the cloned human Tachykinin receptor 1 expressed in CHO cells; type: cell-based
Cavia porcellus = assay: Inhibition of SP- induced dermal guinea pig after peroral administration; type: functional; conditions: read-out: ID50 (the source's name)
In short: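 Guinea pigs dosed orally with antagonist, then challenged 1 h later with intradermal substance P. Vascular leakage measured as extravasation of Evans blue dye. ID50 (mg/kg po) taken from dose-response data, 5-12 animals per data point.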

Rattus norvegicus = assay: Inhibition of […] of the rat after intravenous administration; type: functional; conditions: read-out: ID50 (the source's name)
In short: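 Rats given test compound intravenously. Plasma extravasation in the dura mater measured, n = 8-10. ID50 reported in mg/kg iv.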

Chain of Substance-P receptor (P25103 whole entry): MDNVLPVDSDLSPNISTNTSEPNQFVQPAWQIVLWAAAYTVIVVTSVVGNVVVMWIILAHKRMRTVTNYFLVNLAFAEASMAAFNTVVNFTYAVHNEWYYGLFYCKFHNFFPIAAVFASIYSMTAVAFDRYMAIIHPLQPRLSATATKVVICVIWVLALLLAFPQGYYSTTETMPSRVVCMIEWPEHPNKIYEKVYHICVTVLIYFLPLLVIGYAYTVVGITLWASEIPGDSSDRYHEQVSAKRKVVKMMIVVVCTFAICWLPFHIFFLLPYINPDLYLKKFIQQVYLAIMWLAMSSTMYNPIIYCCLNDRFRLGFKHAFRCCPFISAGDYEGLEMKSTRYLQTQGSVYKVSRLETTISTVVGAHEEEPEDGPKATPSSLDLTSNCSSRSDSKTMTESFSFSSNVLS

Binding affinity (Oryctolagus cuniculus) [µM]	IC50 (Substance-P receptor) [nM]	Structure (SMILES)	ED50 (Cavia porcellus) [mg/kg]	ED50 (Rattus norvegicus) [mg/kg]
10	0.97	FC(F)(F)c1cc(CO[C@H]2CCCN(Cc3nnco3)[C@H]2c2ccccc2)cc(C(F)(F)F)c1	–	–
4	–	COc1ccccc1CN[C@H]1CCCN[C@H]1c1ccccc1 [CP-99994]	1.6	0.052
2.06	0.53	FC(F)(F)c1cc(CO[C@H]2CCCN(Cc3ncc[nH]3)[C@H]2c2ccccc2)cc(C(F)(F)F)c1	–	–
> 100	–	FC(F)(F)c1cc(CO[C@H]2CCCN(Cc3nc[nH]n3)[C@H]2c2ccccc2)cc(C(F)(F)F)c1	0.4	0.008
